Assay results from ChEMBL document CHEMBL4406875, “Design, synthesis and biological evaluation of amino acids-oleanolic acid conjugates as influenza virus inhibitors” (Bioorg Med Chem, 2019).

Experiments:
[1] = system: Influenza B virus; experiment: Antiviral activity against oseltamivir resistant Victoria lineage of Influenza B virus (B/Brisbane/60/2008) BX-35 infected in MDCK cells assessed as inhibition of virus-induced cytopathic effect measured after 45 hrs by CellTiter-Glo luminescence assay; type: functional, organism-based; conditions: B/Brisbane/60/2008 BX-35, MDCK
In short: (§1)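 MDCK cells (5,000/well) were seeded one day before infection. Infection medium was high-glucose DMEM with 1% FBS and trypsin (1 μg/mL). Compounds were added at various concentrations and cells infected at MOI 0.1. After 45 h, viability was read by CellTiter-Glo luminescence. IC50 was taken from dose-response curves, as the mean of duplicate samples from three independent experiments.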

[2] = system: Influenza B virus; experiment: Antiviral activity against oseltamivir resistant Yamagata lineage of Influenza B virus (B/Massachusetts/2/2012) BX-51B infected in MDCK cells assessed as inhibition of virus-induced cytopathic effect measured after 45 hrs by CellTiter-Glo luminescence assay; type: functional, organism-based; conditions: B/Massachusetts/02/2012 BX-51B; in short: as §1

| SMILES | IC50 [1] | IC50 [2] |
| --- | --- | --- |
| CC1(C)CC[C@]2(C(=O)N[C@@H](CCCNC(=N)N)C(=O)O)CC[C@]3(C)C(=CC[C@@H]4[C@@]5(C)CC[C@H](O)C(C)(C)[C@@H]5CC[C@]43C)[C@@H]2C1 | 61.6 µM | 45.8 µM |
| CCOC(=O)C1=C[C@@H](OC(CC)CC)[C@H](NC(C)=O)[C@@H](N)C1 [OSELTAMIVIR PHOSPHATE] | > 100 µM | > 100 µM |
